Converted amounts (≈) assume the structure as drawn.
Tests used:
[1] = test system: Bacteroides fragilis; test: Antimicrobial activity against Bacteroides fragilis after 48 hrs by agar dilution method; assay type: functional
Method in brief: (§1)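 MICs on clinical anaerobe isolates by the CLSI agar dilution method. Inoculum of 10^5 CFU applied with a Steers replicator. Plates incubated 48 h at 37°C in an anaerobic chamber.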

[2] = test system: Bacteroides thetaiotaomicron; test: Antimicrobial activity against Bacteroides thetaiotaomicron after 48 hrs by agar dilution method; assay type: functional; method in brief: as §1
[3] = test system: Phocaeicola vulgatus; test: Antimicrobial activity against Bacteroides vulgatus after 48 hrs by agar dilution method; assay type: functional; method in brief: as §1
[4] = test system: Bacteroides fragilis; test: Antimicrobial activity against Bacteroides fragilis assessed as percent susceptible isolates after 48 hrs by agar dilution method; assay type: functional
[5] = test system: Bacteroides caccae; test: Antimicrobial activity against Bacteroides caccae assessed as percent resistant isolates after 48 hrs by agar dilution method; assay type: functional
Method in brief: (§2)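 CLSI agar dilution on recent Korean clinical anaerobe isolates. Inoculum 10^5 CFU per spot by replicator. Plates incubated in an anaerobic chamber at 37°C for 48 h. For piperacillin plus tazobactam, tazobactam was held constant at 4 μg/ml. Resistance and susceptibility rates derived from MICs.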

[6] = test system: Parabacteroides distasonis; test: Antimicrobial activity against Bacteroides distasonis assessed as percent susceptible isolates after 48 hrs by agar dilution method; assay type: functional
[7] = test system: Parabacteroides distasonis; test: Antimicrobial activity against Bacteroides distasonis assessed as percent resistant isolates after 48 hrs by agar dilution method; assay type: functional; method in brief: as §2
[8] = test system: Phocaeicola vulgatus; test: Antimicrobial activity against Bacteroides vulgatus assessed as percent resistant isolates after 48 hrs by agar dilution method; assay type: functional; method in brief: as §2
[9] = test system: Bacteroides ovatus; test: Antimicrobial activity against Bacteroides ovatus assessed as percent susceptible isolates after 48 hrs by agar dilution method; assay type: functional
[10] = test system: Prevotella bivia; test: Antimicrobial activity against Prevotella bivia after 48 hrs by agar dilution method; assay type: functional
Method in brief: (§3)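 CLSI agar dilution (M11-A7); inoculum 10^5 CFU applied by replicator; plates incubated anaerobically 48 h at 37°C. For piperacillin-tazobactam, tazobactam held constant at 4 μg/ml.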

[11] = test system: Hoylesella oralis; test: Antimicrobial activity against Prevotella oralis after 48 hrs by agar dilution method; assay type: functional; method in brief: as §3
[12] = test system: Prevotella intermedia; test: Antimicrobial activity against Prevotella intermedia assessed as percent resistant isolates after 48 hrs by agar dilution method; assay type: functional; method in brief: as §2
[13] = test system: Prevotella buccae; test: Antimicrobial activity against Prevotella buccae assessed as percent resistant isolates after 48 hrs by agar dilution method; assay type: functional, Segatella buccae; method in brief: as §2
[14] = test system: Porphyromonas asaccharolytica; test: Antimicrobial activity against Porphyromonas asaccharolytica after 48 hrs by agar dilution method; assay type: functional; method in brief: as §3
[15] = test system: Fusobacterium necrogenes; test: Antimicrobial activity against Fusobacterium necrogenes after 48 hrs by agar dilution method; assay type: functional; method in brief: as §3
[16] = test system: Fusobacterium mortiferum; test: Antimicrobial activity against Fusobacterium mortiferum after 48 hrs by agar dilution method; assay type: functional; method in brief: as §3
[17] = test system: Anaerococcus prevotii; test: Antimicrobial activity against Anaerococcus prevotii assessed as percent susceptible isolates after 48 hrs by agar dilution method; assay type: functional
[18] = test system: Peptoniphilus asaccharolyticus; test: Antimicrobial activity against Peptoniphilus asaccharolyticus assessed as percent susceptible isolates after 48 hrs by agar dilution method; assay type: functional; method in brief: as §3
[19] = test system: Peptoniphilus asaccharolyticus; test: Antimicrobial activity against Peptoniphilus asaccharolyticus assessed as percent resistant isolates after 48 hrs by agar dilution method; assay type: functional; method in brief: as §2
[20] = test system: Finegoldia magna; test: Antimicrobial activity against Finegoldia magna assessed as percent susceptible isolates after 48 hrs by agar dilution method; assay type: functional; method in brief: as §3
[21] = test system: Finegoldia magna; test: Antimicrobial activity against Finegoldia magna assessed as percent resistant isolates after 48 hrs by agar dilution method; assay type: functional; method in brief: as §2
[22] = test system: Clostridioides difficile; test: Antimicrobial activity against Clostridium difficile assessed as percent susceptible isolates after 48 hrs by agar dilution method; assay type: functional
[23] = test system: Schaalia odontolytica; test: Antimicrobial activity against Actinomyces odontolyticus after 48 hrs by agar dilution method; assay type: functional; method in brief: as §1
[24] = test system: Schaalia odontolytica; test: Antimicrobial activity against Actinomyces odontolyticus assessed as percent susceptible isolates after 48 hrs by agar dilution method; assay type: functional
[25] = test system: Schaalia meyeri; test: Antimicrobial activity against Actinomyces meyeri after 48 hrs by agar dilution method; assay type: functional; method in brief: as §1
[26] = test system: Actinomyces naeslundii; test: Antimicrobial activity against Actinomyces naeslundii after 48 hrs by agar dilution method; assay type: functional; method in brief: as §1
[27] = test system: Actinomyces naeslundii; test: Antimicrobial activity against Actinomyces naeslundii assessed as percent resistant isolates after 48 hrs by agar dilution method; assay type: functional; method in brief: as §2
[28] = test system: Bifidobacterium adolescentis; test: Antimicrobial activity against Bifidobacterium adolescentis after 48 hrs by agar dilution method; assay type: functional; method in brief: as §1
[29] = test system: Eggerthella lenta; test: Antimicrobial activity against Eubacterium lentum assessed as percent resistant isolates after 48 hrs by agar dilution method; assay type: functional; method in brief: as §2
[30] = test system: Eubacterium sp.; test: Antimicrobial activity against Eubacterium sp. assessed as percent susceptible isolates after 48 hrs by agar dilution method; assay type: functional; method in brief: as §3

CO[C@@]1(NC(=O)C2SC(=C(C(N)=O)C(=O)O)S2)C(=O)N2C(C(=O)O)=C(CSc3nnnn3C)CS[C@@H]21 (some centres not stated) [CEFOTETAN]
MIC50 [1]: 8 mg/L (≈ 13.9 µM) | MIC90 [1]: 64 mg/L (≈ 111 µM) | MIC50 [2]: > 128 mg/L | MIC90 [2]: > 128 mg/L | MIC50 [3]: > 128 mg/L | MIC90 [3]: > 128 mg/L | Activity [4]: 71% | Activity [5]: 86% | Activity [6]: 89% | Activity [7]: 86% | Activity [8]: 86% | Activity [9]: 89% | MIC50 [10]: 4 mg/L (≈ 6.95 µM) | MIC90 [10]: 64 mg/L (≈ 111 µM) | MIC50 [11]: 4 mg/L (≈ 6.95 µM) | MIC90 [11]: 64 mg/L (≈ 111 µM) | Activity [12]: 0% | Activity [13]: 17% | MIC [14]: 0.06 mg/L (≈ 0.104 µM) | MIC [15]: 0.06 mg/L (≈ 0.104 µM) | MIC [16]: 0.06 mg/L (≈ 0.104 µM) | Activity [17]: 100% | Activity [18]: 100% | Activity [19]: 0% | Activity [20]: 100% | Activity [21]: 0% | Activity [22]: 83% | MIC50 [23]: 4 mg/L (≈ 6.95 µM) | MIC90 [23]: 64 mg/L (≈ 111 µM) | Activity [24]: 85% | MIC50 [25]: 4 mg/L (≈ 6.95 µM) | MIC90 [25]: 64 mg/L (≈ 111 µM) | MIC50 [26]: 4 mg/L (≈ 6.95 µM) | MIC90 [26]: 64 mg/L (≈ 111 µM) | Activity [27]: 15% | MIC50 [28]: 4 mg/L (≈ 6.95 µM) | MIC90 [28]: 64 mg/L (≈ 111 µM) | Activity [29]: 15% | Activity [30]: 85%

CCC[C@@H]1C[C@@H](C(=O)N[C@@H]([C@H]2O[C@H](SC)[C@H](O)[C@@H](O)[C@H]2O)[C@H](C)Cl)N(C)C1 [CLINDAMYCIN]
MIC50 [1]: 0.5 mg/L (≈ 1.18 µM) | MIC90 [1]: > 128 mg/L | MIC50 [2]: > 128 mg/L | MIC90 [2]: > 128 mg/L | MIC50 [3]: > 128 mg/L | MIC90 [3]: > 128 mg/L | Activity [4]: 67% | Activity [5]: 68% | Activity [6]: 16% | Activity [7]: 68% | Activity [8]: 68% | Activity [9]: 16% | MIC50 [10]: ≤ 0.06 mg/L | MIC90 [10]: 128 mg/L (≈ 301 µM) | MIC50 [11]: ≤ 0.06 mg/L | MIC90 [11]: 128 mg/L (≈ 301 µM) | Activity [12]: 0% | MIC [14]: 0.06 mg/L (≈ 0.141 µM) | MIC [15]: 0.06 mg/L (≈ 0.141 µM) | MIC [16]: 0.06 mg/L (≈ 0.141 µM) | Activity [17]: 60% | Activity [18]: 67% | Activity [19]: 33% | Activity [20]: 73% | Activity [21]: 13% | Activity [22]: 8% | MIC [23]: 0.06 mg/L (≈ 0.141 µM) | MIC50 [23]: 0.06 mg/L (≈ 0.141 µM) | MIC90 [23]: > 128 mg/L | Activity [24]: 85% | MIC [25]: 0.06 mg/L (≈ 0.141 µM) | MIC50 [25]: 0.06 mg/L (≈ 0.141 µM) | MIC90 [25]: > 128 mg/L | MIC [26]: 0.06 mg/L (≈ 0.141 µM) | MIC50 [26]: 0.06 mg/L (≈ 0.141 µM) | MIC90 [26]: > 128 mg/L | Activity [27]: 15% | MIC [28]: 0.06 mg/L (≈ 0.141 µM) | MIC50 [28]: 0.06 mg/L (≈ 0.141 µM) | MIC90 [28]: > 128 mg/L | Activity [29]: 15% | Activity [30]: 85%

Cc1ncc([N+](=O)[O-])n1CCO [METRONIDAZOLE]
MIC50 [1]: 2 mg/L (≈ 11.7 µM) | MIC90 [1]: 2 mg/L (≈ 11.7 µM) | MIC50 [2]: 2 mg/L (≈ 11.7 µM) | MIC90 [2]: 2 mg/L (≈ 11.7 µM) | MIC50 [3]: 2 mg/L (≈ 11.7 µM) | MIC90 [3]: 2 mg/L (≈ 11.7 µM) | Activity [4]: 100% | Activity [5]: 0% | Activity [6]: 100% | Activity [7]: 0% | Activity [8]: 0% | Activity [9]: 100% | MIC50 [10]: 4 mg/L (≈ 23.4 µM) | MIC90 [10]: 8 mg/L (≈ 46.7 µM) | MIC50 [11]: 4 mg/L (≈ 23.4 µM) | MIC90 [11]: 8 mg/L (≈ 46.7 µM) | Activity [12]: 0% | Activity [13]: 0% | MIC [14]: 0.13 mg/L (≈ 0.76 µM) | MIC [15]: 0.13 mg/L (≈ 0.76 µM) | MIC [16]: 0.13 mg/L (≈ 0.76 µM) | Activity [17]: 100% | Activity [18]: 100% | Activity [19]: 0% | Activity [20]: 100% | Activity [21]: 0% | Activity [22]: 100% | MIC50 [23]: 16 mg/L (≈ 93.5 µM) | MIC90 [23]: > 128 mg/L | Activity [24]: 46% | MIC50 [25]: 16 mg/L (≈ 93.5 µM) | MIC90 [25]: > 128 mg/L | MIC50 [26]: 16 mg/L (≈ 93.5 µM) | MIC90 [26]: > 128 mg/L | MIC50 [28]: 16 mg/L (≈ 93.5 µM) | MIC90 [28]: > 128 mg/L | Activity [30]: 46%

COc1c(N2C[C@@H]3CCCN[C@@H]3C2)c(F)cc2c(=O)c(C(=O)O)cn(C3CC3)c12 [MOXIFLOXACIN]
MIC50 [3]: 2 mg/L (≈ 4.98 µM) | MIC90 [3]: 16 mg/L (≈ 39.9 µM) | Activity [4]: 84% | Activity [5]: 18% | Activity [6]: 72% | Activity [7]: 18% | Activity [8]: 18% | Activity [9]: 72% | MIC50 [11]: 2 mg/L (≈ 4.98 µM) | MIC90 [11]: 8 mg/L (≈ 19.9 µM) | Activity [12]: 0% | Activity [13]: 11% | Activity [17]: 87% | Activity [18]: 100% | Activity [19]: 0% | Activity [20]: 60% | Activity [21]: 27% | MIC50 [23]: 1 mg/L (≈ 2.49 µM) | MIC90 [23]: 2 mg/L (≈ 4.98 µM) | Activity [24]: 92% | MIC50 [25]: 1 mg/L (≈ 2.49 µM) | MIC90 [25]: 2 mg/L (≈ 4.98 µM) | MIC50 [26]: 1 mg/L (≈ 2.49 µM) | MIC90 [26]: 2 mg/L (≈ 4.98 µM) | Activity [27]: 0% | MIC50 [28]: 1 mg/L (≈ 2.49 µM) | MIC90 [28]: 2 mg/L (≈ 4.98 µM) | Activity [29]: 0% | Activity [30]: 92%
